Activity calls are given as the source filed them. The rule behind the calls is not given here.
How the values were obtained:
Mus musculus [1] = assay: Acute toxicity in Kunming mouse assessed as mortality at 12 umol/kg, iv after 8 hrs post dose; assay type: organism-based; conditions: in vivo
MDA-MB-231 [2] = assay: Antitumor activity against human MDA-MB-231 cells xenografted in BALB/C nude mouse assessed as tumor weight at 12 umol/kg, iv administered starting on day 5 measured after day 22 (reference value: 0.67 +/- 0.14 g); assay type: functional
Outline: (§1)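 Female BALB/C mice inoculated subcutaneously in the back with 1 × 10^7 MDA-MB-231 cells in Matrigel–PBS (1:1). From day 5, daily iv dosing in 5% Solutol-HS15 vehicle, with a vehicle control group. Tumours measured by caliper every 2 days (v = 0.5 × a × b²); tumour weight as mean ± SEM, n = 6, one-way ANOVA with Tukey's test.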

MDA-MB-231 [3] = assay: Antiproliferative activity against human MDA-MB-231 cells transfected with pCMV6 incubated for 48 hrs by MTT assay; assay type: functional, cell-based; conditions: MDA-MB-231, 48 h
Outline: (§2)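 Cells grown in DMEM with 10% FBS and 1% penicillin-streptomycin at 37 °C, 5% CO2; 10% heat-inactivated FBS used during cytotoxicity testing to exclude serum FAP activity. Viability read by MTT; IC50 as mean ± SEM of at least three independent experiments. Transfected lines were made from MDA-MB-231 with human FAPα plasmid or empty pCMV6-Entry vector and checked by Western blot at 48 h.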

MDA-MB-231 [4] = assay: Antitumor activity against human MDA-MB-231 cells xenografted in BALB/C nude mouse assessed as decrease in tumor weight at 4 umol/kg, iv administered starting on day 5 measured after day 22; assay type: functional, organism-based; outline: as §1
MDA-MB-231 [5] = assay: Antitumor activity against human MDA-MB-231 cells xenografted in BALB/C nude mouse at 4 umol/kg, iv administered starting on day 5 measured after day 22 by Ki67 staining-based assay relative to control; assay type: functional
Outline: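 Female BALB/C nude mice, MDA-MB-231 cells (1 × 10^7) injected subcutaneously in Matrigel–PBS 1:1. Daily iv dosing in 5% HS15 vehicle from day 5. Tumours fixed and paraffin-embedded, 5 μm sections, anti-Ki67 IHC, read blind by a pathologist. Proliferative index by image analysis, n = 6. Compared with 5% HS15 control by one-way ANOVA and Tukey's test.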

[6] = Acute toxicity in iv dosed Kunming mouse measured less than 4 hrs post dose; assay type: organism-based; conditions: in vivo
Outline: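 Kunming mice (22.0−28.0 g), half male and half female, 10 groups of n = 10. Single iv dose on day 1 across five levels per compound (prodrug 29.98–50.00 μmol/kg; arenobufagin 4.50–8.00 μmol/kg). Watched continuously for 8 h for abnormal behaviour and deaths, then intermittently for 2 weeks, and sacrificed day 14. LD50 by Bliss method.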

Mus musculus [7] = assay: Nephrotoxicity in BALB/C nude mouse xenografted with human MDA-MB-231 cells at 12 umol/kg, iv administered starting on day 5 measured after day 22 by hematoxylin-eosin staining-based assay; assay type: toxicity, organism-based; conditions: in vivo
Outline: (§3)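 Tissues from dosed xenograft mice fixed for 24 h and paraffin-embedded. Sections of 5 μm, H&E stained; heart, liver, spleen, lung, kidney and femur examined by a pathologist blind to treatment.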

Mus musculus [8] = assay: Cardiotoxicity in BALB/C nude mouse xenografted with human MDA-MB-231 cells assessed as change in left ventricular internal systole dimension at 12 umol/kg, iv administered starting on day 5 measured after day 22 by echocardiography; assay type: toxicity, organism-based; conditions: in vivo
Outline: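 Same MDA-MB-231 xenograft mice, given daily iv doses in 5% HS15 from day 5. After 22 days of dosing, transthoracic echocardiography with a 21 MHz transducer under 1.5% isoflurane, supine. M-mode images taken from the parasternal short-axis view at the papillary muscle; IVSd, IVSs, LVIDd and LVIDs derived, n = 6.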

Mus musculus [9] = assay: Toxicity in BALB/C nude mouse xenografted with human MDA-MB-231 cells assessed as histopathologic change in lungh at 12 umol/kg, iv administered starting on day 5 measured after day 22 by hematoxylin-eosin staining-based assay; assay type: organism-based; conditions: in vivo; outline: as §3
Prolyl endopeptidase FAP = molecular target: T1, Prolyl endopeptidase FAP (Homo sapiens, UniProt Q12884); assay: Prodrug activation assessed as recombinant human FAP-alpha mediated (S)-((3S,5R,8R,9S,10S,11S,13R,14S,17R)-11,14-dihydroxy-10,13-dimethyl-12-oxo-17-(2-oxo-2H-pyran-5-yl)hexadecahydro-1H-cyclopenta[a]phenanthren-3-yl) 2-amino-3-(1H-indol-3-yl)propanoate formation by measuring intrinsic clearance at 40 umol/L […] by UPLC-MS/MS analysis; conditions: 40 µM
T1 sequence (Q12884 whole entry): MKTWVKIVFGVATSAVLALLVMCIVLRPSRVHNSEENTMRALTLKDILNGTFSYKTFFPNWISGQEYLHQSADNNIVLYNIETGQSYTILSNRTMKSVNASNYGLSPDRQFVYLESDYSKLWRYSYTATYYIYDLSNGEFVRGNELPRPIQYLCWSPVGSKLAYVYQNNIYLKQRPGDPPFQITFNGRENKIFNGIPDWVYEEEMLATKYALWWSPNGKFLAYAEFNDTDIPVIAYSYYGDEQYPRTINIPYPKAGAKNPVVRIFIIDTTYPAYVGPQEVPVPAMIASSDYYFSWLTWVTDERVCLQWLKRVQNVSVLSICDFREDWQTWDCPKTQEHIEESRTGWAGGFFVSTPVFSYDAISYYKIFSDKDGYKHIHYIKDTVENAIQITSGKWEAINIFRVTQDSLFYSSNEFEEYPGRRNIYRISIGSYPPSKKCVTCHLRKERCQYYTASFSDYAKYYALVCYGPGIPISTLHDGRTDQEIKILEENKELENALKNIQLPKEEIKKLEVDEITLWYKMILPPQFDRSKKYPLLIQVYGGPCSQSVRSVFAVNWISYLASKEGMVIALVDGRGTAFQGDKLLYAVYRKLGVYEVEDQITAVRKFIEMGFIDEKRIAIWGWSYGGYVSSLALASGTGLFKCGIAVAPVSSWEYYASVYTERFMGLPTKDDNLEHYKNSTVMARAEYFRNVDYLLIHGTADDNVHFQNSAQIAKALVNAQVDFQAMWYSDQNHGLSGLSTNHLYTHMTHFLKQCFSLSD

MDA-MB-231 [10] = assay: Induction of apoptosis in human MDA-MB-231 cells xenografted in BALB/C nude mouse at 4 umol/kg, iv administered starting on day 5 measured after day 22 by tunnel assay relative to control; assay type: functional; conditions: in the assay text read “12 umol/kg” for “4 umol/kg”
Outline: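 Paraffin tumour sections from dosed xenograft mice stained by in situ cell death detection (TUNEL), examined blind to treatment. Percentage of apoptotic cells quantified by image analysis. Mean ± SEM, n = 6, versus the 5% HS15 control.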

MDA-MB-231 [11] = assay: Antiproliferative activity against FAP-alpha deficient human MDA-MB-231 cells incubated for 48 hrs by MTT assay; assay type: functional, cell-based; conditions: MDA-MB-231, 48 h; outline: as §2
Mus musculus [12] = assay: Toxicity in BALB/C nude mouse xenografted with human MDA-MB-231 cells assessed as abnormal behavioral at 12 umol/kg, iv administered starting on day 5 measured after day 22; assay type: organism-based; conditions: in vivo
[13] = Ratio of invivo prodrug activation in tumor of BALB/C nude mouse xenografted with human MDA-MB-231 cells assessed as FAP-alpha mediated (S)-((3S,5R,8R,9S,10S,11S,13R,14S,17R)-11,14-dihydroxy-10,13-dimethyl-12-oxo-17-(2-oxo-2H-pyran-5-yl)hexadecahydro-1H-cyclopenta[a]phenanthren-3-yl) 2-amino-3-(1H-indol-3-yl)propanoate formation in absence of talabostat to FAP-alpha mediated (S)-((3S,5R,8R,9S,10S,11S,13R,14S,17R)-11,14-dihydroxy-10,13-dimethyl-12-oxo-17-(2-oxo-2H-pyran-5-yl)hexadecahydro-1H-cyclopenta[a]phenanthren-3-yl) 2-amino-3-(1H-indol-3-yl)propanoate formation in presence of talabostat at 40 umol/L by LC-MS/MS analysis; set-up: species or system Neoplasm

C[C@]12CC[C@H](OC(=O)[C@H](Cc3c[nH]c4ccccc34)NC(=O)[C@@H]3CCCN3C(=O)CNC(=O)OCc3ccccc3)C[C@H]1CC[C@@H]1[C@@H]2[C@H](O)C(=O)[C@]2(C)[C@@H](c3ccc(=O)oc3)CC[C@]12O
Activity (Mus musculus [1]): Non-Toxic
Activity (MDA-MB-231 [2]): 0.43 g
IC50 (MDA-MB-231 [3]): 0.024 µM
Activity (MDA-MB-231 [4]): Active
Activity (MDA-MB-231 [5]): 45 - 50%
LD50 at 4 h [6]: 44 µmol/kg
Activity (Mus musculus [7]): Non-Toxic
Activity (Mus musculus [8]): Non-Toxic
Activity (Mus musculus [9]): Non-Toxic
CL (Prolyl endopeptidase FAP): 65890 µL/min/mg
fold change (FC) (MDA-MB-231 [10]): 5
IC50 (MDA-MB-231 [11]): 0.027 µM
Activity (Mus musculus [12]): Non-Toxic
Ratio [13]: 20
